Measured values from ChEMBL document CHEMBL3286351, “Antibacterial evaluation of structurally amphipathic, membrane active small cationic peptidomimetics: synthesized by incorporating 3-amino benzoic acid as peptidomimetic element” (Eur J Med Chem, 2014).
Converted amounts (≈) assume the structure as drawn. The source made the active and inactive calls. The rule behind the calls is not given here. Where a SMILES comes first, the peptide text is derived from it. [ ]: non-standard residue; d: D form. 3Abz = Nc1cccc(C(=O)O)c1; Orn = NCCC[CH](N)C(=O)O

Assays:
[1] = Stability in human plasma assessed as compound degradation after 2 hrs by RP-HPLC analysis; format: ADME, cell-free; conditions: read-out: Drug degradation
In short: (§1)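 Compound (1 mg/mL stock in water; 50 µL) added to 1 mL fresh heparinized human plasma and held at 37 °C. Samples taken at 30 min, 1, 2, 6, 12 and 24 h. Proteins precipitated with 95% ethanol, cooled at 4 °C for 15 min and centrifuged at 18,000 g. Supernatant analyzed by RP-HPLC with UV detection at 280 nm.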

Staphylococcus aureus [2] = experiment: Induction of membrane damage in Staphylococcus aureus at 4 times MIC after 2 hrs by DAPI/propidium iodide staining based fluorescence microscopy; format: functional, organism-based
In short: (§2)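 Stained with PI (5 µg/mL) for 15 min in the dark at 0 °C, washed, then DAPI (10 µg/mL) for 15 min in the dark at 0 °C. Untreated cells processed identically as controls. Imaged by fluorescence microscopy with a 60× oil objective.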

Plasma [3] = experiment: Stability in human plasma assessed as compound degradation after 1 hr by RP-HPLC analysis; format: ADME, cell-free; in short: as §1
Plasma [4] = experiment: Stability in human plasma assessed as compound degradation after 24 hrs by RP-HPLC analysis; format: ADME, cell-free; conditions: 24 h; in short: as §1
Lipid bilayer [5] = experiment: Membrane permeabilization in bacterial membrane model consisting large unilamellar vesicle of dipalmitoylphosphatidylcholine:dipalmitoylphosphatidylglycerol at ratio of 7:3 assessed as calcein release after 5 mins by fluorescence assay; format: cell membranes
In short: (§3)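 LUVs of DPPC:DPPG 7:3 (w/w) loaded with 70 mM calcein (150 mM NaCl, 0.1 mM EDTA, pH 7.4). Made by freeze-thaw and extrusion through 100 nm filters; free dye removed on Sephadex G-50; diameter 110-130 nm. Diluted to 40 µM lipid and exposed to 5-15 µg/mL compound. Fluorescence read at ex 490/em 520 nm each minute for 20 min, then every 10 min. Triton X-100 defined 100% release.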

Staphylococcus aureus [6] = experiment: Antibacterial activity against Staphylococcus aureus MTCC 3160 assessed as growth inhibition treated for 16 days by two-fold dilution assay; format: functional, organism-based
Staphylococcus aureus [7] = experiment: Antibacterial activity against methicillin-resistant Staphylococcus aureus ATCC BAA-1720 assessed as growth inhibition after 18 hrs by CLSI microdilution broth assay; format: functional; conditions: ATCC BAA-1720, 18 h
In short: (§4)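 Modified CLSI broth microdilution in Mueller-Hinton broth. Wells held 90 µL of about 2 × 10^5 CFU/mL inoculum plus 10 µL of serially diluted peptidomimetic, range 0.7-100 µg/mL. Plates were incubated overnight with agitation at 37 °C and absorbance read at 600 nm after 18 h. Controls: inoculum without compound, and uninoculated broth. Run in triplicate.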

Escherichia coli [8] = experiment: Induction of membrane damage in Escherichia coli at 4 times MIC after 2 hrs by DAPI/propidium iodide staining based fluorescence microscopy; format: functional, organism-based; in short: as §2
HaCaT [9] = experiment: Cytotoxicity against human HaCaT cells assessed as decrease in cell viability after 24 hrs by MTT assay; format: cell-based
In short: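 HaCaT keratinocytes grown as a monolayer in DMEM with 10% FBS and penicillin/streptomycin, 37 °C, 5% CO2. Seeded 24 h, then exposed to compound for 24 h. MTT (5 mg/mL stock in PBS) added for 4 h; formazan dissolved in isopropanol and read at 570 nm. Growth inhibition calculated relative to medium-only controls. Two independent experiments in triplicate.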

Lipid bilayer [10] = experiment: Membrane permeabilization in bacterial membrane model consisting large unilamellar vesicle of dipalmitoylphosphatidylcholine:dipalmitoylphosphatidylglycerol at ratio of 7:3 assessed as calcein release at 5 ug/ml after 50 mins by fluorescence assay; format: cell membranes; in short: as §3
[11] = Retention time of the compound by HPLC analysis; format: physicochemical
In short: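 Analytical RP-HPLC on a C18 column (5 µm, 4.6 × 250 mm) at room temperature. Run a linear gradient of 0.5-60% acetonitrile containing 0.05% TFA against water containing 0.05% TFA at 0.5 mL/min.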

HaCaT [12] = experiment: Cytotoxicity against human HaCaT cells at 100 to 500 ug/ml after 24 hrs by LDH release assay; format: cell-based
In short: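 HaCaT cells (DMEM with 10% FBS, 37 °C, 5% CO2) seeded for 24 h, then treated with varying concentrations for 24 h. LDH measured at 490 nm in both supernatant and trypsinized cell lysate with a non-radioactive kit. % release = supernatant/(supernatant + lysate) × 100. Two independent experiments in triplicate.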

Staphylococcus aureus [13] = experiment: Antibacterial activity against Staphylococcus aureus MTCC 3160 assessed as growth inhibition after 18 hrs by CLSI microdilution broth assay; format: functional; conditions: MTCC 3160, 18 h
[14] = Membrane permeabilization in mammalian membrane model consisting large unilamellar vesicle of dipalmitoylphosphatidylcholine:cholesterol at ratio of 10:1 assessed as calcein release at 15 ug/ml after 5 mins by fluorescence assay; format: cell membranes
In short: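 LUVs of DPPC/cholesterol 10:1 (w/w) loaded with calcein, extruded through 100 nm filters, and cleared of free dye on Sephadex G-50. Diluted to 40 µM lipid in calcein-free buffer (150 mM NaCl, 0.1 mM EDTA). Calcein release read at ex 490/em 520 nm, normalized to Triton X-100 lysis.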

[15] = system: Staphylococcus epidermidis; experiment: Antibacterial activity against methicillin-resistant Staphylococcus epidermidis ATCC 51625 assessed as growth inhibition after 18 hrs by CLSI microdilution broth assay; format: functional; conditions: ATCC 51625, 18 h; in short: as §4
Escherichia coli [16] = experiment: Bactericidal activity against Escherichia coli MTCC 723 assessed as number of bacteria at 4 times MIC measured within 30 mins by time kill assay (reference value: 10^6 CFU/ml); format: functional
In short: (§5)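 Time-kill assay. […] Aliquots taken at fixed intervals were serially diluted and plated on Mueller-Hinton agar. CFU were counted after 24 h at 37 °C. Two independent experiments, each in triplicate.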

Staphylococcus aureus [17] = experiment: Antibacterial activity against methicillin-resistant Staphylococcus aureus ATCC BAA-1720 assessed as growth inhibition treated for 16 days by two-fold dilution assay; format: functional, organism-based
In short: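 Serial-passage resistance study. Start from the initial MIC by broth microdilution, then expose cells to doubling dilutions in triplicate wells. After each 18 h incubation, pool the wells with the highest concentration still showing visible growth and re-inoculate at about 2 × 10^6 CFU/mL.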

alpha chymotrypsin = experiment: Proteolytic stability assessed as alpha chymotrypsin (unknown origin)-mediated compound degradation by measuring compound remaining after 4 days by RP-HPLC analysis; format: ADME; conditions: human, read-out: Stability
In short: (§6)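 Compound at 1 mg/mL in 0.1 M NH4HCO3 (pH 8.2) combined with trypsin or α-chymotrypsin solution (1 mg enzyme per 50 mL of the same buffer) at 37 °C. Aliquots taken over time and quenched with 10% formic acid. Remaining compound quantified by C18 RP-HPLC. An enzyme-free control was run for each test.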

[18] = Proteolytic stability assessed as alpha chymotrypsin (unknown origin)-mediated compound degradation after 24 hrs by RP-HPLC analysis; format: ADME; conditions: human; in short: as §6
Lipid bilayer [19] = experiment: Membrane permeabilization in bacterial membrane model consisting large unilamellar vesicle of dipalmitoylphosphatidylcholine:dipalmitoylphosphatidylglycerol at ratio of 7:3 assessed as calcein release at 15 ug/ml after 20 mins by fluorescence assay; format: cell membranes; in short: as §3
[20] = Proteolytic stability assessed as trypsin (unknown origin)-mediated compound degradation after 36 hrs by RP-HPLC analysis; format: ADME; conditions: human; in short: as §6
Pseudomonas aeruginosa = experiment: Antibacterial activity against Pseudomonas aeruginosa MTCC 2295 assessed as growth inhibition after 18 hrs by CLSI microdilution broth assay; format: functional; conditions: MTCC 2295, 18 h
trypsin = experiment: (§7) Proteolytic stability assessed as trypsin (unknown origin)-mediated compound degradation by measuring compound remaining after 4 days by RP-HPLC analysis; format: ADME; conditions: human, trypsin; read-out: Stability; in short: as §6
Bacillus subtilis = experiment: Antibacterial activity against Bacillus subtilis MTCC 2763 assessed as growth inhibition after 18 hrs by CLSI microdilution broth assay; format: functional; conditions: MTCC 2763, 18 h
Staphylococcus aureus [21] = experiment: Bactericidal activity against Staphylococcus aureus MTCC 3160 assessed as number of bacteria at 4 times MIC measured within 30 mins by time kill assay (reference value: 10^6 CFU/ml); format: functional; in short: as §5
[22] = Selectivity ratio of HC50 for hemolysis in human RBC to MIC for Staphylococcus aureus
Escherichia coli [23] = experiment: Antibacterial activity against Escherichia coli MTCC 723 assessed as growth inhibition after 18 hrs by CLSI microdilution broth assay; format: functional; conditions: MTCC 723, 18 h
[24] = Induction of hemolysis in human RBC assessed as hemoglobin release after 1 hr by microtiter plate reader analysis; format: cell-based, Erythrocyte; conditions: for HC10: erythrocyte, 1 h; for HC50 at 1 h: red blood cells
In short: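 Freshly isolated human RBCs washed three times in PBS (35 mM phosphate, 150 mM NaCl, pH 7.2) and used as a 4% (v/v) suspension. Mixed 1:1 with twofold serial dilutions of compound, incubated 1 h at 37 °C without agitation, then centrifuged. Supernatant A540 read. PBS defined 0% and 1% Triton X-100 defined 100% lysis; HC50 and HC10 derived.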

Lipid bilayer [25] = experiment: Membrane permeabilization in bacterial membrane model consisting large unilamellar vesicle of dipalmitoylphosphatidylcholine:dipalmitoylphosphatidylglycerol at ratio of 7:3 assessed as calcein release at 15 ug/ml after 90 mins by fluorescence assay; format: cell membranes; in short: as §3
Lipid bilayer [26] = experiment: Membrane permeabilization in bacterial membrane model consisting large unilamellar vesicle of dipalmitoylphosphatidylcholine:dipalmitoylphosphatidylglycerol at ratio of 7:3 assessed as calcein release at 5 ug/ml after 90 mins by fluorescence assay; format: cell membranes; in short: as §3
[27] = as §7; format: ADME; conditions: human, 96 h; in short: as §6

| Structure (SMILES) | Activity (Staphylococcus aureus [2]) | Stability (Plasma [4]) | Activity (Lipid bilayer [5]) | inhibition (Staphylococcus aureus [6]) | MIC (Staphylococcus aureus [7]) [µg/mL] | Activity (Escherichia coli [8]) | Activity (HaCaT [9]) | Retention_time [11] [min] | Activity (HaCaT [12]) | MIC (Staphylococcus aureus [13]) [µg/mL] | Activity [14] | MIC [15] [µg/mL] | CFU/ml (Escherichia coli [16]) | inhibition (Staphylococcus aureus [17]) | remaining at 96 h (alpha chymotrypsin) [%] | Stability [18] | MIC (Pseudomonas aeruginosa) [µg/mL] | MIC (Bacillus subtilis) [µg/mL] | CFU/ml (Staphylococcus aureus [21]) | Selectivity ratio [22] | further results |
| --- | --- | --- | --- | --- | --- | --- | --- | --- | --- | --- | --- | --- | --- | --- | --- | --- | --- | --- | --- | --- | --- |
| N=C(N)NCCCC(NC(=O)C(Cc1c[nH]c2ccccc12)NC(=O)c1cccc(NC(=O)C(Cc2c[nH]c3ccccc23)NC(=O)C(CCCNC(=N)N)NC(=O)C(N)Cc2c[nH]c3ccccc23)c1)C(N)=O (stereo not given) (H-WRW[3Abz]WR-NH2; configuration not given here) | Active | Stable | Dose-dependent effect | Active | 5.5 (≈ 5.46 µM) | Active | Dose-dependent effect | 27.34 | Toxic | 5 (≈ 4.96 µM) | inactive | 5 (≈ 4.96 µM) | 1000 | Active | 70 | Stable | 12.5 (≈ 12.4 µM) | 20 (≈ 19.9 µM) | 1000 | 62 | metabolised at 2 h [1]: 6.58%; Stability (Plasma [3]): Stable; Activity (Lipid bilayer [10]): 19%; Activity (Lipid bilayer [19]): 47%; Stability [20]: Stable; remaining at 96 h (trypsin): 65%; MIC (Escherichia coli [23]): 7.5 µg/mL (≈ 7.45 µM); HC10 [24]: 80 µg/mL; HC50 at 1 h [24]: 310 µg/mL |
| NCCCC(NC(=O)C(Cc1c[nH]c2ccccc12)NC(=O)c1cccc(NC(=O)C(Cc2c[nH]c3ccccc23)NC(=O)C(CCCN)NC(=O)C(N)Cc2c[nH]c3ccccc23)c1)C(N)=O (stereo not given) (H-W[Orn]W[3Abz]W[Orn]-NH2; configuration not given here) | Active | Stable | Dose-dependent effect | Active | 5 (≈ 5.42 µM) | Active | Dose-dependent effect | 25.378 | Toxic | 6.25 (≈ 6.77 µM) | inactive | 6.25 (≈ 6.77 µM) | 1000 | Active | 70 | Stable | 15.5 (≈ 16.8 µM) | 25 (≈ 27.1 µM) | 1000 | 62.4 | Activity (Lipid bilayer [25]): 48%; Activity (Lipid bilayer [26]): 23%; Stability [27]: Stable; MIC (Escherichia coli [23]): 20 µg/mL (≈ 21.7 µM); HC10 [24]: 100 µg/mL; HC50 at 1 h [24]: 390 µg/mL |
